{"data": "Measured values collected from several papers", "CHRNA9": "Neuronal acetylcholine receptor subunit alpha-9 (CHRNA9, Homo sapiens, UniProt Q9UGM1)", "MAOB": "Amine oxidase [flavin-containing] B (MAOB, Homo sapiens, UniProt P27338)", "CA9": "Carbonic anhydrase 9 (CA9, Homo sapiens, UniProt Q16790)", "HRH1": "Histamine H1 receptor (HRH1, Homo sapiens, UniProt P35367)", "emrE": "emrE (Escherichia coli, UniProt P23895)", "note": "Lines come from different studies, so protocols differ."}
{"SMILES": "CCC[N+]1(C)CCN(c2ccccc2)CC1", "target": "CHRNA9", "assay": "ion current, agonist, two-electrode voltage clamp", "conditions": "oocytes", "endpoint": "EC50", "value": "60 µM"}
{"SMILES": "CCOC(=O)c1ccc(OC(=O)CCCCCN=C(N)N)cc1", "target": "Urokinase-type plasminogen activator (PLAU, Homo sapiens, UniProt P00749)", "assay": "enzyme activity, inhibitor", "endpoint": "IC50", "value": "0.0236 µM"}
{"SMILES": "CC[C@H](C)[C@H](NC(=O)[C@H](C)NC(=O)[C@H](CCC(=O)O)NC(=O)[C@H](Cc1c[nH]cn1)NC(=O)[C@H](CC(C)C)NC(=O)[C@@H](NC(=O)[C@H](Cc1ccccc1)NC(=O)[C@H](CO)NC(=O)[C@@H](NC(=O)[C@H](CC(C)C)NC(=O)[C@H](CC(=O)O)NC(=O)[C@H](CC(C)C)NC(=O)[C@@H]1CCCN1)[C@@H](C)O)C(C)C)C(=O)O", "target": "MAOB", "assay": "enzyme activity, inhibitor, fluorescence", "endpoint": "IC50", "value": "1900 µM"}
{"SMILES": "CC1=C(O)C(=O)C=C2C1=CC=C1[C@@]2(C)CC[C@@]2(C)[C@@H]3C[C@](C)(C(=O)O)CC[C@]3(C)CC[C@]12C", "target": "Cytochrome P450 3A5 (CYP3A5, Homo sapiens, UniProt P20815)", "assay": "binding, BLI", "system": "SAS", "endpoint": "Kd", "value": "2.07 µM"}
{"SMILES": "Cc1c(Cl)c(=O)oc2cc(OCCCC[Se]C#N)ccc12", "target": "CA9", "assay": "enzyme activity, inhibitor, stopped-flow", "endpoint": "Ki", "value": "0.0429 µM"}
{"SMILES": "CCC[N+]1(CC)CCN(c2ccc(C#N)cc2)CC1", "target": "CHRNA9", "assay": "ion current, agonist, two-electrode voltage clamp", "conditions": "oocytes", "endpoint": "EC50", "value": "1.9 µM"}
{"SMILES": "CCCCC1CNC2CCc3ccc(OC)cc3C12 (racemic)", "target": "HRH1", "assay": "ligand displacement, radioligand", "endpoint": "Ki", "value": "0.135 µM"}
{"SMILES": "Cc1nccc2c1[nH]c1ccccc12", "target": "emrE", "assay": "binding, fluorescence", "endpoint": "Kd", "value": "46 µM"}
{"SMILES": "N#C[Se]CCCCOc1ccc2c(-c3ccccc3)cc(=O)oc2c1", "target": "CA9", "assay": "enzyme activity, inhibitor, stopped-flow", "endpoint": "Ki", "value": "0.211 µM"}
{"SMILES": "C[n+]1ccc(-c2cc[n+](C)cc2)cc1", "target": "emrE", "assay": "binding, fluorescence", "endpoint": "Kd", "value": "73 µM"}
{"SMILES": "COc1cc2c(cc1OC)CN(CCc1ccc(NC(=O)c3cccc4c(=O)c5cccc(OC)c5[nH]c34)cc1)CC2", "target": "HRH1", "assay": "cell-free assay", "endpoint": "Ki", "value": "> 10 µM"}
{"SMILES": "CC[C@H](C)[C@H](N)C(=O)N1CCC[C@H]1C(=O)N1CCC[C@H]1C(=O)NCC(=O)N[C@H](C(=O)N1CCC[C@H]1C(=O)N[C@@H](Cc1ccc(O)cc1)C(=O)O)C(C)C", "target": "MAOB", "assay": "enzyme activity, inhibitor, fluorescence", "endpoint": "IC50", "value": "9410 µM"}
{"SMILES": "CN1CC[C@@]2(C)c3cc(OC(=O)Nc4ccccc4)ccc3N(C)[C@@H]12", "target": "Retinaldehyde dehydrogenase 3 (ALDH1A3, Homo sapiens, UniProt P47895)", "assay": "enzyme activity, inhibitor", "endpoint": "IC50", "value": "< 10 µM"}
